Assay results as given in ChEMBL document CHEMBL4823286, “Synthesis and evaluation of novel 2,4-diaminopyrimidines bearing a sulfoxide moiety as anaplastic lymphoma kinase (ALK) inhibition agents” (Bioorg Med Chem Lett, 2021).

Tests used:
BaF3 = test: Antiproliferative activity against mouse BaF3 cells overexpressing ALK assessed as inhibition of cell proliferation measured by CCK8 assay; type: functional, cell-based
Summary of the method: (§1)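 Cell proliferation inhibition; IC50 given as mean ± SD of three independent experiments.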

NCI-H2228 [1] = test: Antiproliferative activity against human NCI-H2228 cells assessed as inhibition of cell proliferation measured by CCK8 assay; type: functional, cell-based; summary of the method: as §1
NCI-H2228 [2] = test: Induction of apoptosis in human NCI-H2228 cells assessed as viable cells at 25 nM measured after 48 hrs by Annexin V-FITC/PI staining based flow cytometry assay (reference value: 95.3%); type: functional; conditions: read-out: Activity
Summary of the method: (§2)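 After 24 h or 48 h exposure (5, 25, 50 nM; DMSO 0.01% control), NCI-H2228 cells were harvested, double-stained with Annexin V-FITC and PI and run on flow cytometry. Stage percentages quantified by software; three experiments, representative shown.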

NCI-H2228 [3] = test: Induction of apoptosis in human NCI-H2228 cells assessed as viable cells at 25 nM measured after 24 hrs by Annexin V-FITC/PI staining based flow cytometry assay (reference value: 95.6%); type: functional; conditions: read-out: Activity; summary of the method: as §2
NCI-H2228 [4] = test: Induction of apoptosis in human NCI-H2228 cells assessed as necrotic cells at 25 nM measured after 24 hrs by Annexin V-FITC/PI staining based flow cytometry assay (reference value: 0.21%); type: functional; summary of the method: as §2
NCI-H2228 [5] = test: Induction of apoptosis in human NCI-H2228 cells assessed as necrotic cells at 25 nM measured after 48 hrs by Annexin V-FITC/PI staining based flow cytometry assay (reference value: 2.88%); type: functional; summary of the method: as §2
NCI-H2228 [6] = test: Induction of apoptosis in human NCI-H2228 cells assessed as late apoptotic cells at 25 nM measured after 48 hrs by Annexin V-FITC/PI staining based flow cytometry assay (reference value: 0.23%); type: functional; summary of the method: as §2
NCI-H2228 [7] = test: Induction of apoptosis in human NCI-H2228 cells assessed as early apoptotic cells at 25 nM measured after 48 hrs by Annexin V-FITC/PI staining based flow cytometry assay (reference value: 1.58%); type: functional; summary of the method: as §2
NCI-H2228 [8] = test: Induction of apoptosis in human NCI-H2228 cells assessed as early apoptotic cells at 25 nM measured after 24 hrs by Annexin V-FITC/PI staining based flow cytometry assay (reference value: 2.18%); type: functional; summary of the method: as §2
NCI-H2228 [9] = test: Induction of apoptosis in human NCI-H2228 cells assessed as late apoptotic cells at 25 nM measured after 24 hrs by Annexin V-FITC/PI staining based flow cytometry assay (reference value: 2.02%); type: functional; summary of the method: as §2

Row | SMILES | IC50 (BaF3) | IC50 (NCI-H2228 [1]) | further results
1 | CC[S+]([O-])c1ccccc1Nc1nc(Nc2ccc(N3CCN(C)CC3)cc2OC)ncc1Cl (stereo unspecified) | 13.1 nM | 35.2 nM | 
2 | CC[S+]([O-])c1ccccc1Nc1nc(Nc2ccc(N(C)CCN(C)C)cc2OC)ncc1Cl (stereo unspecified) | 26.3 nM | 69.3 nM | 
3 | COc1cc(N2CCC(N3CCN(C)CC3)CC2)ccc1Nc1ncc(Cl)c(Nc2ccccc2P(C)(C)=O)n1 [BRIGATINIB] | 8.49 nM | 31.2 nM | viability at 0.025 µM (NCI-H2228 [2]): 52%; viability at 0.025 µM (NCI-H2228 [3]): 81.9%; Activity (NCI-H2228 [4]): 0.2%; Activity (NCI-H2228 [5]): 4.32%; Activity (NCI-H2228 [6]): 31%; Activity (NCI-H2228 [7]): 12.7%; Activity (NCI-H2228 [8]): 14.4%; Activity (NCI-H2228 [9]): 3.47%
4 | CC[S+]([O-])c1ccccc1Nc1nc(Nc2cc(N)c(N(C)CCN(C)C)cc2OC)ncc1Cl (stereo unspecified) | 75 nM | 2630 nM | 
5 | CCSc1ccccc1Nc1nc(Nc2ccc(N3CCN(C)CC3)cc2OC)ncc1Cl | 78 nM | 981 nM | 
6 | CCC(=O)Nc1cc(Nc2ncc(Cl)c(Nc3ccccc3[S+]([O-])CC)n2)c(OC)cc1N(C)CCN(C)C (stereo unspecified) | 35.4 nM | 55.4 nM | 
7 | CC[S+]([O-])c1ccccc1Nc1nc(Nc2ccc(N3CCCN(C)CC3)cc2OC)ncc1Cl (stereo unspecified) | 23.5 nM | 51.5 nM | 
8 | CC[S+]([O-])c1cc(F)ccc1Nc1nc(Nc2ccc(N3CCN(C)CC3)cc2OC)ncc1Cl (stereo unspecified) | 48.9 nM | 104 nM | 
9 | Cc1cc(Nc2ncc(Cl)c(Nc3ccccc3S(=O)(=O)C(C)C)n2)c(OC(C)C)cc1C1CCNCC1 [CERITINIB] | 7.11 nM | 22.1 nM | 
